Laboratory results from the RNAGym collection of RNA variant scans (doi:10.1126/science.aae0568).
Variants at the floor of the assay were thinned out.

B1: tRNA (parent)
chain: GUUCCGUUGGCGUAAUGGUAACGCGUCUCCCUCCUAAGGAGAAGACUGCGGGUUCGAGUCCCGUACGGAACG

Variants of: B1
Experiment: yeast fitness relative to wild type (ratio to wild type); higher = fitter; tRNA-Arg(CCU), competitive growth, 37 C, YPD
In short: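 For this measurement, the tRNA-Arg(CCU) gene was varied by chemical synthesis at a 3% per-site mutation rate across 69 sites, and each variant was placed at the native genomic locus in Saccharomyces cerevisiae. The pooled strains went through a 24-hour competition in YPD at 37°C in six parallel replicates, with amplicons from start and end populations read by 100-nucleotide paired-end sequencing. Darwinian fitness relative to wild type followed from the change in each genotype's frequency. Genotypes needed ≥ 100 starting reads, and estimates < 0.5 were set to 0.5.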

Compared with A20C C62U A65G, A20C G23C C34A G67A is lower in yeast fitness: 0.593 for the first, at most 0.5 for the second.

Going from A20C C55G A65G to A20C G23C C27A U64A, the yeast fitness falls from 0.53 to at most 0.5.

Compared with A20C C30A C33U C34U C49A, A20C C34G A42G is higher in yeast fitness: 0.733 for the first, 0.922 for the second.

First: A20C G25A A57G
Second: A20C C31G U47C G58C
The yeast fitness of the first is higher: 0.694 for the first, at most 0.5 for the second.

Going from A20C G25C C31U A43G G51A G67A to A20C G38A G51C U64G, the yeast fitness falls from 0.583 to at most 0.5.

Going from A20C G38A to A20C G38C, the yeast fitness falls from 0.707 to 0.639.

Going from A20C C62G to A20C C62A, the yeast fitness rises from 0.618 to 0.831.

First: A20C C62U
Second: A20C G39C A70U
The yeast fitness of the first is higher: 0.923 for the first, 0.521 for the second.

Going from A20C C30A to A20C U28G C46A, the yeast fitness falls from 0.746 to 0.531.

Compared with A20C G39A, A20C C60U is lower in yeast fitness: 0.84 for the first, 0.742 for the second.

Going from A20C C60G to A20G A21C A43U G50A G52U A69C, the yeast fitness falls from 0.591 to at most 0.5.

Compared with A20C G48C C66U, A20G A21C C30A G41C is lower in yeast fitness: 0.73 for the first, 0.581 for the second.

Going from A20C C30U C31U A45C A57U C66G to A20C G23A A70U, the yeast fitness rises from at most 0.5 to 0.551.

Compared with A20C U26C, A20C C29U G50C is lower in yeast fitness: 0.883 for the first, at most 0.5 for the second.

Going from A20C C31U G68C to A20C C33A A65U, the yeast fitness falls from 0.609 to at most 0.5.

Compared with A20C G50A C62U, A20C C31U A40G G52C C62A A65G is lower in yeast fitness: 1.13 for the first, at most 0.5 for the second.

A20C G23A C30A A40U and A20C C30A A57U cannot be ordered by yeast fitness: at most 0.5 for the first, at most 0.5 for the second.

Compared with A20C C33A G48A C66U A70G, A20C C62U A70G is higher in yeast fitness: at most 0.5 for the first, 0.733 for the second.

First: A20C G25A U28C G44A
Second: A20C C34U U47G C60U C62G
The yeast fitness of the first is higher: 0.553 for the first, at most 0.5 for the second.

First: A20C G23A C55G
Second: A20C U54A
The yeast fitness of the first is lower: 0.593 for the first, 0.698 for the second.

First: A20C G38A C55A C66U
Second: A20C C46A G68A
The yeast fitness of the first is lower: at most 0.5 for the first, 0.875 for the second.

Compared with A20C G25C C29U, A20C C33A G41C C49G A70U is higher in yeast fitness: at most 0.5 for the first, 0.575 for the second.

A20C U26C C27U G67A and A20C U26G A36C G38U cannot be ordered by yeast fitness: at most 0.5 for the first, at most 0.5 for the second.

Going from A20C G56A C61U to A20C G50A G68A, the yeast fitness falls from 0.571 to at most 0.5.

A20C C46A C61U C66U and A20C C29U C49G G58A cannot be ordered by yeast fitness: at most 0.5 for the first, at most 0.5 for the second.

Going from A20C G41C A42C G56A U64C A70U to A20C C61G, the yeast fitness rises from at most 0.5 to 0.747.

Going from A20C C61A to A20C C30G C55A G67A, the yeast fitness falls from 0.779 to at most 0.5.

Compared with A20C G23C C27A, A20C C33U G41A is lower in yeast fitness: 0.574 for the first, at most 0.5 for the second.

Going from A20C C34U C60A C66U to A20C C30A A45U C60U, the yeast fitness falls from 0.605 to at most 0.5.

Compared with A20C G56C, A20C U59A is higher in yeast fitness: 0.625 for the first, 0.697 for the second.

A20C C30A A37G U59A and A20C C29U U54C cannot be ordered by yeast fitness: at most 0.5 for the first, at most 0.5 for the second.

Compared with A20G A21C C49U, A20C C33G U59C is higher in yeast fitness: 0.548 for the first, 0.685 for the second.

First: A20C C30G U35C C60A
Second: A20C U53G C66U
The yeast fitness of the first is lower: at most 0.5 for the first, 0.696 for the second.

First: A20C C31U A42U
Second: A20C U32A U64A A65U
The yeast fitness of the first is higher: 0.643 for the first, 0.558 for the second.

Compared with A20C G39C C61U, A20C C34A is higher in yeast fitness: at most 0.5 for the first, 0.674 for the second.

Compared with A20C G48C, A20C C66A is lower in yeast fitness: 0.889 for the first, 0.697 for the second.

Going from A20C C66U to A20C C66G, the yeast fitness falls from 0.931 to 0.766.

Compared with A20C G23A G50A C55G C60A, A20C G56A A70U is higher in yeast fitness: at most 0.5 for the first, 0.91 for the second.

First: A20C G56A A70G
Second: A20C C29U C34A C46A G50A A57U G58A C66U
The yeast fitness of the first is higher: 0.611 for the first, at most 0.5 for the second.

First: A20C U28G U47C G68C
Second: A20C U28C A65G
The yeast fitness of the first is lower: at most 0.5 for the first, 0.661 for the second.

A20C C33U G38C and A20C C34G A43C C62U G68C cannot be ordered by yeast fitness: at most 0.5 for the first, at most 0.5 for the second.

First: A20C C49A U54A G58A C60A
Second: A20C G25A C31G C33U C34U G41C A57G
The yeast fitness of the first is higher: 0.593 for the first, at most 0.5 for the second.

A20C C31A C60U and A20C C31U U53A cannot be ordered by yeast fitness: at most 0.5 for the first, at most 0.5 for the second.

A20C G23A A43G C55G C60A and A20C C61G C62A cannot be ordered by yeast fitness: at most 0.5 for the first, at most 0.5 for the second.

Going from A20C C55U A70C to A20C U53G, the yeast fitness rises from 0.612 to 0.623.

Compared with A20C G68U, A20C G68C is lower in yeast fitness: 0.909 for the first, 0.689 for the second.

Compared with A20C C49A, A20C U35G C46U is lower in yeast fitness: 0.575 for the first, at most 0.5 for the second.

Going from A20C G25A G44C G68A to A20C G52C C61G, the yeast fitness falls from 0.523 to at most 0.5.

Compared with A20C U47G C60G, A20C C33A A40C is higher in yeast fitness: at most 0.5 for the first, 0.7 for the second.

A20C U28C C30A G44C A45G C55A and A20C C61U A69C A70C cannot be ordered by yeast fitness: at most 0.5 for the first, at most 0.5 for the second.

Compared with A20C U28A C31G C55A G68C, A20C U32C is higher in yeast fitness: at most 0.5 for the first, 0.985 for the second.

Compared with A20C U32A, A20G A21C G39C G48C C62G is lower in yeast fitness: 0.719 for the first, at most 0.5 for the second.

Going from A20C G25C U35A A45U to A20C G38A C49A G58C A65G G68A A69C, the yeast fitness rises from at most 0.5 to 0.589.

Going from A20C C30A A70G to A20C G52C U54A, the yeast fitness falls from 0.588 to at most 0.5.

Going from A20C G48C A57G to A20C C30G C60A, the yeast fitness falls from 0.545 to at most 0.5.

A20G A21G G38C G50C and A20C C30U C66U cannot be ordered by yeast fitness: at most 0.5 for the first, at most 0.5 for the second.

A20C C29U U32A A70U and A20C C46U G50A G67C A70U cannot be ordered by yeast fitness: at most 0.5 for the first, at most 0.5 for the second.

A20C C34U A40G A57C G67C and A20G A21C G39C C62G cannot be ordered by yeast fitness: at most 0.5 for the first, at most 0.5 for the second.

Compared with A20C C46U, A20C G23U C60A is lower in yeast fitness: 1.13 for the first, 0.676 for the second.

Compared with A20C C31A G39C C49U, A20C G67C A70U is higher in yeast fitness: at most 0.5 for the first, 0.761 for the second.

Compared with A20C C34A A37G C46A G63C A69C, A20C G39A U54A is higher in yeast fitness: at most 0.5 for the first, 0.599 for the second.

A20C U28G U47C C66U and A20C U32A A37U cannot be ordered by yeast fitness: at most 0.5 for the first, at most 0.5 for the second.

Going from A20C C30G C62U to A20C G67C, the yeast fitness rises from 0.554 to 0.654.

Going from A20C G67A to A20C U28C G41A, the yeast fitness falls from 0.873 to 0.592.

Going from A20C C34G A43C G56A C61U to A20C U28C A36C, the yeast fitness falls from 0.705 to at most 0.5.

First: A20C U26A C34G C46G
Second: A20C U47C
The yeast fitness of the first is lower: 0.595 for the first, 0.925 for the second.

First: A20C G51C
Second: A20C G51A
The yeast fitness of the first is lower: 0.541 for the first, 0.815 for the second.

A20C G38C A70C and A20C U26G A43U cannot be ordered by yeast fitness: at most 0.5 for the first, at most 0.5 for the second.

Going from A20C G48C G67A to A20C C33U A43C G48C, the yeast fitness falls from 0.638 to 0.525.

Compared with A20C C30U C33G A40G, A20C C31A A70U is lower in yeast fitness: 0.537 for the first, at most 0.5 for the second.

Compared with A20C C33U, A20C C55A is lower in yeast fitness: 0.816 for the first, 0.699 for the second.

A20C G38C G63A A70C and A20C C31U A40G G52C G67C cannot be ordered by yeast fitness: at most 0.5 for the first, at most 0.5 for the second.

Going from A20C G23A to A20C G25C G38C G56C G63C U64C, the yeast fitness falls from 0.788 to 0.524.

A20C C49G C62U and A20C C34U G52A C62U cannot be ordered by yeast fitness: at most 0.5 for the first, at most 0.5 for the second.

First: A20C G25A
Second: A20C G25C
The yeast fitness of the first is higher: 1.06 for the first, 0.783 for the second.

Going from A20C U64C to A20C U64A, the yeast fitness falls from 0.984 to 0.7.

Going from A20C U26A C34G A36G C46G to A20C U28C, the yeast fitness rises from at most 0.5 to 0.929.

Compared with A20C C34A G50C C61U, A20C C49U A70G is higher in yeast fitness: at most 0.5 for the first, 0.748 for the second.

Compared with A20C G25A G44A, A20C U47G A69U is lower in yeast fitness: 0.85 for the first, 0.559 for the second.

Compared with A20C G50A, A20C C31G C61G A65G is lower in yeast fitness: 0.861 for the first, at most 0.5 for the second.

First: A20C U35G C46U G67U
Second: A20C C31G G58C
The yeast fitness of the first is lower: at most 0.5 for the first, 0.92 for the second.

First: A20C U26G A36C G38U A65U
Second: A20C G44C
The yeast fitness of the first is lower: at most 0.5 for the first, 0.688 for the second.

First: A20G A21C C30A G41C C66U
Second: A20C C34G G68C
The yeast fitness of the first is higher: 0.526 for the first, at most 0.5 for the second.

A20C C30A C33U C34G G38C C62A showed a yeast fitness of at most 0.5.
